# Measured values collected from several papers.
# Lines come from different studies, so protocols differ.
# Cell line: A549
# Effect on: cell growth or viability
SMILES,test,setting,IC50
CCCCn1cnc2ccc(-c3ccc(NC(=O)NCC)nc3)cc2c1=O,CCK-8,72 h,> 10 µM
S=C(N/N=C/c1cccc2cc3ccccc3nc12)Nc1ccccc1,MTT,48 h,> 50 µM
CCCn1cnc2ccc(-c3ccc(N4CCCCCC4=O)nc3)cc2c1=O,CCK-8,72 h,> 10 µM
CC(=O)Nc1nc2cc(-c3ccc4ncn(Cc5ccccc5)c(=O)c4c3)ccc2s1,MTT,72 h,> 20 µM
CCCn1cnc2ccc(-c3ccc(N4CCCCC4=O)nc3)cc2c1=O,CCK-8,72 h,> 10 µM
CC(C)CCn1cnc2ccc(-c3ccc4sc(NC(=O)Nc5ccc(F)cc5)nc4c3)cc2c1=O,MTT,72 h,2.39 µM
CC(C)CNC(=S)N/N=C/c1ccc(N2CCC(O)CC2)cc1,MTT,24 h,1.5 µM
CC(C)[C@@H]1NC(=O)[C@@H](CCCNC(=N)N)NC(=O)[C@H]([C@@H](C)O)NC(=O)[C@@H](CN)NC(=O)[C@H](Cc2ccccc2)NC(=O)[C@@H](Cc2ccccc2)NC1=O,ATP luminescence,,79.8 µM
CNCc1cc(OC)cc2c1CN(c1cccc(-c3nncn3C(C)CC(F)(F)F)n1)C2=O (stereo not drawn),CCK-8,,> 10 µM
COc1ccc(NC(=O)Nc2nc3cc(-c4ccc5ncn(CCN(C)C)c(=O)c5c4)ccc3s2)cc1,MTT,72 h,5.46 µM
CC(C)c1ccc(/C=C2\N=C(SCC(=O)O)N(c3ccccc3)C2=O)cc1,MTT,,57.4 µg/mL
O=[N+]([O-])c1ccc(NC(=S)N/N=C/c2cccc3cc4ccccc4nc23)cc1,MTT,48 h,> 50 µM
C/C(=N/NC(=O)c1cn(-c2ccccc2)nc1-c1ccc(Br)cc1)c1c(O)cc(C)oc1=O,MTT,48 h,140 µM
CN(C)c1ccc(Nc2nc(-c3ccncc3)nc3c2CC(N)CC3)cc1 (stereo not drawn),MTT,,17.1 µM
OC1CCN(c2ccc(/C=N/NC(=S)Nc3ccc(Cl)cc3)cc2)CC1,MTT,24 h,2.92 µM
CN(C)C(=O)Nc1nc2c(Cl)cc(Cl)cc2c(=O)n1-c1ccccc1,MTT,48 h,> 200 µM
Cc1cc(NS(=O)(=O)c2ccc(NC(=O)/C(C#N)=C/c3ccc(N4CCOCC4)cc3)cc2)no1,MTT,48 h,109 µM
O=c1c2cc(Cl)cc(Cl)c2nc(NNc2cccc(Cl)c2)n1-c1ccccc1,MTT,48 h,> 200 µM
CCCCNC(=O)Nc1nc2cc(-c3ccc4ncn(Cc5ccccc5)c(=O)c4c3)ccc2s1,MTT,72 h,6.27 µM
C/C(=N\C(=S)/N=C(\C)c1c(O)c2ccccc2oc1=O)c1c(O)c2ccccc2oc1=O,MTT,48 h,6.66 µM
CCCCn1cnc2ccc(-c3ccc(NC(=O)Nc4ccc(CC)cc4)nc3)cc2c1=O,CCK-8,72 h,> 10 µM
CC(=NNC(=O)c1cc(-c2ccccc2)n(-c2ccc(S(N)(=O)=O)cc2)n1)c1ccc(C)cc1,fluorescence,48 h,11.1 µM
CC(C)[C@H](NC(=O)[C@H](Cc1c[nH]c2ccccc12)NC(=O)[C@H](Cc1c[nH]cn1)NC(=O)[C@H](CCCNC(=N)N)NC(=O)[C@H](CCCNC(=N)N)NC(=O)[C@H](Cc1c[nH]c2ccccc12)NC(=O)[C@H](Cc1c[nH]c2ccccc12)NC(=O)[C@H](Cc1c[nH]cn1)NC(=O)[C@H](Cc1c[nH]c2ccccc12)NC(=O)[C@H](CCCNC(=N)N)NC(=O)[C@@H](N)CCCCN)C(=O)N[C@H](C(=O)N[C@@H](Cc1c[nH]c2ccccc12)C(N)=O)C(C)C,MTT,24 h,106 µM
O=C(Nc1cccc(C(F)(F)F)c1)Nc1nc2cc(-c3ccc4ncn(CCN5CCOCC5)c(=O)c4c3)ccc2s1,MTT,72 h,1.48 µM
CCCCn1cnc2ccc(-c3ccc(NC(=O)c4ccccc4)nc3)cc2c1=O,CCK-8,72 h,> 10 µM
C/C(=N\c1nc(N)nc(/N=C(\C)c2c(O)c3ccccc3oc2=O)n1)c1c(O)c2ccccc2oc1=O,MTT,48 h,5.58 µM
CN1CCC(NC2CCc3[nH]c4c(C(N)=O)ccc(-c5ccccc5Cl)c4c3C2)CC1 (stereo not drawn),,,0.0301 µM
COc1cc(CNc2ccc(C(=O)O)cc2)cc(OC)c1O,resazurin,72 h,> 100 µM
CN(C)CCn1cnc2ccc(-c3ccc4sc(NC(=O)Nc5ccc(F)cc5)nc4c3)cc2c1=O,MTT,72 h,0.98 µM
NS(=O)(=O)c1ccc(-n2nc(C(=O)NN=Cc3cccnc3)cc2-c2ccccc2)cc1,fluorescence,48 h,24.6 µM
Cc1ccc(NNc2nc3c(Cl)cc(Cl)cc3c(=O)n2-c2ccccc2)cc1,MTT,48 h,> 200 µM
CN(C)c1ccc(CNc2ccc(C(=O)O)cc2)cc1,resazurin,72 h,> 100 µM
C(=N\Nc1cc(N/N=C/c2cccc3cccnc23)nc(-c2ccccc2)n1)/c1cccc2cccnc12,MTT,48 h,12.6 µM
Cc1ccc(C(C)C)c(OC2=C(Cl)C(=O)c3ccccc3C2=O)c1,MTT,24 h,40 µg/mL
CCc1oc2cc(S(=O)(=O)Nc3ccc(S(=O)(=O)Nc4nccs4)cc3)ccc2c1C(=O)c1cc(Br)c(O)c(Br)c1,MTT,96 h,226 µM
Cc1ccc(NC(=O)Nc2nc3cc(-c4ccc5ncn(Cc6ccccc6)c(=O)c5c4)ccc3s2)cc1,MTT,72 h,7.61 µM
CC(C)[C@@H]1NC(=O)[C@@H](CCCNC(=N)N)NC(=O)[C@H]([C@@H](C)O)NC(=O)[C@@H](CCCN)NC(=O)[C@H](Cc2ccccc2)NC(=O)[C@@H](Cc2ccc(O)cc2)NC1=O,ATP luminescence,,> 100 µM
NS(=O)(=O)c1ccc(-n2nc(-c3nnc(CCl)o3)cc2-c2ccccc2)cc1,fluorescence,48 h,22.3 µM
C/C(=N\C(=N)/N=C(\C)c1c(O)c2ccccc2oc1=O)c1c(O)c2ccccc2oc1=O,MTT,48 h,66 µM
O=C(Nc1ccc(C(F)(F)F)cc1)Nc1nc2cc(-c3ccc4ncn(CCN5CCOCC5)c(=O)c4c3)ccc2s1,MTT,72 h,2.01 µM
O=C(Cn1cc(COc2ncnc3[nH]cnc23)nn1)NCc1ccc(Cl)cc1,MTT,,15.3 µM
CCCCCC(=O)Nc1ccc(-c2ccc3ncn(Cc4ccccc4)c(=O)c3c2)cn1,CCK-8,72 h,> 10 µM
NNc1nc2ccc(Br)cc2c(=O)n1-c1ccccc1,MTT,48 h,53.5 µM
Cc1ccc(CNC(=S)N/N=C/c2ccc(N3CCC(O)CC3)cc2)cc1,MTT,24 h,3.28 µM
C#Cc1cccc(Nc2ncnc3cc(OCCOC)c(OCCOC)cc23)c1,MTT,48 h,17.3 µM
O=C(O)c1ccc(NCc2ccc(Cl)cc2)cc1,resazurin,72 h,> 100 µM
O=C(C=Cc1ccc(OCCCCOc2ccc(C=CC(=O)c3cccs3)cc2)cc1)c1cccs1,MTT,48 h,232 µM
O=C(O)c1ccc(NCc2cccc(O)c2)cc1,resazurin,72 h,> 100 µM
CCCCC(=O)Nc1cc(C)c(-c2ccc3ncn(CCC)c(=O)c3c2)cn1,CCK-8,72 h,> 10 µM
[NH2][Pt]([NH2])([Cl])[Cl],MTT,48 h,27.2 µM
COc1cc(CNc2ccc(C(=O)O)cc2)ccc1O,resazurin,72 h,> 100 µM
